High-throughput results from PubChem BioAssay.
Hits are enriched below; roughly 2.8% of the tested compounds scored in any of these assays.
Bim-Mcl-1: inhibitors of Bim peptide binding to Mcl-1, primary screen, biochemical, bead-based flow cytometry, multiplex; AID 1009, 2008; 0.1% of 190,000 active; inhibition, % at 10 µM; Bim peptide-Mcl-1 binding; in the data active = inhibition above about 40%;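 note: 0% = no compound tracer wells and 100% = peptide blocker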
Target sequence (Q07820 whole entry, looked up): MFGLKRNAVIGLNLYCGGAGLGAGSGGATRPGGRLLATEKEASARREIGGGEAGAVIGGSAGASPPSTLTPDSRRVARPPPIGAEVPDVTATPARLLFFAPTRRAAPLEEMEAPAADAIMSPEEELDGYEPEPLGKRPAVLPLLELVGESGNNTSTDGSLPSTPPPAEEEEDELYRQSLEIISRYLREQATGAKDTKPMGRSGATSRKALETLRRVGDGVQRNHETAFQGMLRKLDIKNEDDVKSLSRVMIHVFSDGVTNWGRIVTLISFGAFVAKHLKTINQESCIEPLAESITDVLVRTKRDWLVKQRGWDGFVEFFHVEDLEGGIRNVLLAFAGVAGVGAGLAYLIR
Calpain2 inh: inhibitors of pig calpain II, primary screen, biochemical, fluorogenic peptide substrate, 1536-well. purified calpain II, 30 min. AID 1236, 2008. inhibition, % at 16 µM. 0.37% of 220,000 active;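 active = inhibition above about 50%, limit read from the data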
Arbovirus inh: antivirals against arbovirus infection, primary screen, cell-based, full library, 10K replicate subset | arbovirus infection cell-based antiviral screen | inhibition, % at 10 µM | 0.37% of 200,000 active; in the data active = inhibition above about 30%
Calb biofilm kill: clotrimazole potentiators killing C. albicans biofilm, primary screen, 4-compound mixtures; C. albicans biofilm persisters + clotrimazole, fluorescence viability; primary screen in compound mixtures of four per well; 0.02% of 120,000 active; inhibition, % at 7.6 µM;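 active = inhibition above 30.3% in the primary screen of four-compound pools, then above 30% when the compound was retested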;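 note: compounds exposed to preformed 24 h biofilms for 48 h; 0% = untreated biofilm control and 100% = clotrimazole plus chlorhexidine kill blank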
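Assay system: C. albicans biofilms / Medium: RPMI/MOPS medium, pH 7.0 / Schedule: biofilm formation 24 h, compound exposure 48 h, 37 °C / Measured by: Alamar Blue fluorescence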
Mcl1-Bid inh: Mcl-1/Bid binding inhibitors, primary screen, biochemical, TR-FRET, 1536-well | 0.97% of 220,000 active | Induced myeloid leukemia cell differentiation protein Mcl-1 (Homo sapiens), Q07820 | TR-FRET Mcl-1/Bid-Dy647 peptide binding | AID 1021, 2008 | inhibition, % at 21.7 µM;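 active = compounds that cut the binding signal by more than half at the single screening dose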;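 note: His-tagged Mcl-1 with europium anti-His antibody binding Bid BH3 peptide; 0% = Mcl-1 plus peptide wells and 100% = peptide-only wells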
Mcl1 Noxa PPI: Mcl-1/Noxa binding inhibitors, primary screen, biochemical, TR-FRET, 1536-well; Induced myeloid leukemia cell differentiation protein Mcl-1 (Homo sapiens), Q07820; 1.5% of 220,000 active; inhibition, % at 21.7 µM; AID 1022, 2008; TR-FRET Mcl-1/Noxa peptide binding, 2 h;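 active = compounds that cut the protein-peptide binding signal by more than 50% relative to plate controls in a single-dose test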;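 note: His-tagged Mcl-1 with rhodamine Noxa BH3 peptide and terbium anti-His antibody; 0% = Mcl-1 plus Noxa peptide wells and 100% = peptide-only wells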
Starred values were filed as active, the others as inactive; i = inactive; . = not tested or not shown; ! = not active in a repeat.

SMILES	Bim-Mcl-1	Calpain2 inh	Arbovirus inh	Calb biofilm kill	Mcl1-Bid inh	Mcl1 Noxa PPI
CCOC(=O)CN(C(=O)CSc1nnc2c(n1)[nH]c1ccc(F)cc12)c1ccccc1	3	59*	-9	.	4	8
N#C/C(=C(/O)COC(=O)CCc1ccc(S(=O)(=O)N2CCOCC2)cc1)c1nc2ccccc2[nH]1	3	-241	-51	.	-24	62*
O=c1c(-c2nn[nH]n2)coc2ccc(Cl)cc12	-2	1	8	8	3	-3
COc1cc2cc(C(=O)N3CCN(Cc4ccc5c(c4)OCO5)CC3)c(=O)oc2cc1OC	.	-295	.	13	-20	4
Cc1cc(Cl)ccc1OC(C)C(=O)NCCCn1ccnc1 (stereo not drawn)	-2	-30	-4	30	-8	7
COc1ccc(NC(=O)Cc2c(SC)c3ccccc3n2Cc2ccccc2)cc1	-4	40	-21	6	-4	78*
N#Cc1c(Nc2cccc(F)c2)sc2c(O)cc(=O)[nH]c12	3	14	4	8	-136	54*
COc1ccc(OC)c(NC(=O)c2nc(-c3ccccc3)oc2C)c1	0	-27	-5	13	-15	20
Cc1ccccc1-c1ccc(Nc2ccc(N3CCOCC3)cc2)nn1	1	-44	-7	.	12	69*
O=C(Nc1ccc2nc(-c3cccs3)[nH]c2c1)c1cccs1	7	-34	-28	.	-2	18
O=C(CCNc1ccccc1)c1cccc([N+](=O)[O-])c1	-4	51*	-7	.	-5	18
O=C(Nc1nc(-c2ccccn2)cs1)C1CC(=O)N(c2ccc3c(c2)OCCO3)C1 (stereo not drawn)	0	-39	-16	12	-94	71*
CC(C)(C)Cc1nnc(NC(=O)Cc2cccs2)s1	-6	-91	9	1	-30	60*
COc1ccc(-c2csc(Nc3ccccc3)n2)cc1	-1	12	-8	9	-16	83*
Cc1cc(C(=O)OCC(=O)NCc2ccco2)c(C)o1	0	-56	3	11	-33	10
CCCN1Cc2cccc(C(=O)N3CCN(c4cc(Cl)ccc4C)CC3)c2C1=O	0	-40	47*	.	-17	1
CCc1c(C)[nH]c2ccc(OC)cc2c1=S	-5	-66	-8	12	-2	74*
CCNC(=S)NNC(=O)c1cc(C2CC2)nc2ccccc12	-1	-21	13	.	-195	-50
Cc1ccc(-c2noc(-c3ccccc3C(=O)N3CCCC3)n2)cc1	1	2	-6	.	-14	6
COc1cccc(/C=C2\N=C(SC)SC2=O)c1OC	-2	-20	1	.	-15	10
CCOC(=O)N1CCC(Nc2c(Nc3ccc(F)cc3)c(=O)c2=O)CC1	-8	0	-5	.	-5	4
OC(CNCc1ccccc1Cl)C(F)(F)F (stereo not drawn)	0	-20	3	6	-25	12
CC(=O)N(c1cccc(Br)c1)c1nc(C)cc(C)c1C#N	.	-24	.	19	-18	-1
COc1cnn(-c2ccccc2)c(=O)c1SCc1ccc(Cl)cc1Cl	-5	-14	-11	.	-48	85*
CN1CCN(c2ccc(S(=O)(=O)N3CCCCC3)cc2NC(=O)c2ccc(C#N)cc2)CC1	-31	-16	8	4	-39	9
SMILES	Bim-Mcl-1	Calpain2 inh	Arbovirus inh	Calb biofilm kill	Mcl1-Bid inh	Mcl1 Noxa PPI
O=c1/c(=C\c2cccn2-c2ccccc2)sc2nc3ccccc3n12	5	-14	-5	.	-6	.
Cc1nn(C(C)C(=O)NCc2cccs2)c(C)c1[N+](=O)[O-] (stereo not drawn)	0	-14	0	12	-5	11
CSC1=N/C(=C\c2ccccc2F)C(=O)S1	1	-107	-1	.	100*	92*
Cc1ccc(-n2ncc3c(SCc4cccnc4)ncnc32)c(C)c1	-24	-3	4	10	-10	2
CCOC(=O)N1CCN(c2c(-c3ccc(C)cc3)c(=O)c2=O)CC1	-1	-4	2	.	2	-32
CCc1nnc(NC(=O)CSc2ccc(-c3ccco3)nn2)s1	-2	-130	9	25	-36	59*
O=c1c(Cl)c(N2CCN(c3ccccc3)CC2)cnn1C12CC3CC(CC(C3)C1)C2	-4	21	-3	16	-7	17
CCOC(=O)C1CCCN(CC(=O)NC2=Nc3ccccc3N=C(C)C2c2ccccc2)C1 (stereo not drawn)	-1	24	-2	.	-10	13
CCNC(=O)c1cc(S(=O)(=O)N(C)C)c(Cl)cc1Cl	2	-25	-2	2	72*	28
Cc1nc2ccccc2c(=O)n1NC(=O)Cc1ccc([N+](=O)[O-])cc1	-2	14	-3	5	1	0
COc1cccc2cc(C(N)=O)/c(=N/NC(=O)COc3ccc(Cl)cc3)oc12	-2	-3	-23	19	64*	4
CC(=O)N1CCN(C(=O)CSc2nc3c(cnn3-c3ccccc3)c(=O)[nH]2)CC1	0	-11	2	.	-46	19
CCOC(=O)n1c(=O)n(Cc2c(Cl)cccc2Cl)c2ccccc21	-5	20	11	.	-2	-11
COc1cccc(C(=O)Nc2cc(Cl)c(O)c(Cl)c2)c1	.	7	.	27	-56	98*
Cc1ccc(C)c(S(=O)(=O)Nc2cc(SCC(=O)O)c(O)c3ccccc23)c1	4	16	-28	15	-16	79*
CC1CC(C)CN(CCOc2ccc(Br)cc2)C1 (stereo not drawn)	-1	23	-8	15	35	33
O=C(CCN1CCc2ccccc2C1)Nc1cccc(F)c1	-5	-25	12	.	77*	16
O=C(COc1ccc([N+](=O)[O-])cc1)Nc1nnc(-c2cccnc2)s1	.	-20	.	18	-11	69*
Cc1ccccc1C(=O)Nc1ccc(C(=O)N/N=C/c2ccc(O)c(Br)c2)cc1	1	-38	3	14	-32	58*
C=C(C)C(=O)Nc1cccc(C2=NOC3(C2)C[C@@H](C(N)=O)N(C(=O)/C(C)=C/C)C3)c1 (stereo partly drawn)	.	-8	.	16	-114	73*
O=C(CCSc1ccc(Cl)cc1)c1cccs1	-6	3	-4	.	-6	57*
O=C(Nc1ccc2c(c1)OCCO2)c1ccccc1F	1	19	-3	.	-18	-26
CCCc1c(OCCCCc2nn[nH]n2)ccc(C(C)=O)c1O	-2	19	35*!	9	5	21
